NS3 helicase inh: HCV NS3 helicase inhibition | NS3 helicase DNA unwinding, Cy5 molecular beacon fluorescence | inhibition, % at 10.9 µM | 290,000 compounds, 0.56% hits | AID 1800;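 active = inhibition above the mean of all tested compounds plus 3 SD, set per campaign, cut at about 35% in these data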;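 also: 0% = DMSO wells and 100% = thioflavine S control wells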
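Material: hepatitis C virus NS3 helicase domain fragment enzyme; measured by: Cy5 fluorescence, 0 and 60 min reads; control set: DMSO and thioflavine S; incubation: 60 min unwinding reaction at 25 °C after ATP addition; read-out basis: % inhibition from 60/0 min fluorescence ratio, DMSO 0%, thioflavine S 100%; repeats: singlicate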
M18AAP inhibitor: blocks P. falciparum M18 aspartyl aminopeptidase. 290,000 compounds, 1.2% hits. inhibition, % at 7.35 µM. recombinant PfM18AAP, H-Glu-NHMec fluorogenic cleavage;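 active = inhibition above the campaign mean inhibition over all tested compounds plus 3 SD, cut at about 28% in these data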;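 also: 0% = plate median of test compound wells and 100% = 2 mM ZnCl2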
p97 ATPase inh: inhibitors of human p97 ATPase. 220,000 compounds, 0.42% hits. AID 1481. recombinant p97 ATPase, Kinase-Glo ATP luminescence, 3 h. inhibition, % at 8 µM. P55072; in the data active = inhibition above about 15%;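 also: 0% = DMSO vehicle and 100% = wells lacking enzyme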
Target sequence (P55072 whole entry, looked up): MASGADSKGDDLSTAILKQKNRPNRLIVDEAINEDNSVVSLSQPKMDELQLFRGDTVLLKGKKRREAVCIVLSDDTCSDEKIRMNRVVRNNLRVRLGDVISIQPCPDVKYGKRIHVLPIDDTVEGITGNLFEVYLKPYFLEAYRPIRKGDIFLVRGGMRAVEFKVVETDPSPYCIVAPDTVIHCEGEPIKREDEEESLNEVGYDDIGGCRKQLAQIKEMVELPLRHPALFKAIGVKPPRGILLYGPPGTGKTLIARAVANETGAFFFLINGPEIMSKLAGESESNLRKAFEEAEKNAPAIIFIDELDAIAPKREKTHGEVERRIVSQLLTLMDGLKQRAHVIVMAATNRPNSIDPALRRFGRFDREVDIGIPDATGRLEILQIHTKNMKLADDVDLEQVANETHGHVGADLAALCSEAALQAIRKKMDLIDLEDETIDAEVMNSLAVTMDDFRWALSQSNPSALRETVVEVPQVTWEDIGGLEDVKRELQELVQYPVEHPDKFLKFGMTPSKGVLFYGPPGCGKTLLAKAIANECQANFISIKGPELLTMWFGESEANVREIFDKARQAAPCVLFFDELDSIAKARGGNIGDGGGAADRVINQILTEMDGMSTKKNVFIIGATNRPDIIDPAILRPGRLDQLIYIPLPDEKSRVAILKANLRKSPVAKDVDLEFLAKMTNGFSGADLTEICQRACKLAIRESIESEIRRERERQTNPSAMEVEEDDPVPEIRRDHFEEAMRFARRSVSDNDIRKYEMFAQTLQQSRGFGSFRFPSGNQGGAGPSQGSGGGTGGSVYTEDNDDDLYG
CHOP inhibitor: CHOP inhibition in unfolded protein response; CHO-K1 CHOP-promoter luciferase, tunicamycin-induced, 15-18 h; inhibition, % at 10 µM; 220,000 compounds, 3.8% hits; AID 2732;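 active = compounds that reduced the stress-induced luciferase reporter signal by more than about 70% of percent inhibition, limit read from the data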;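 also: 0% = tunicamycin plus vehicle and 100% = wells without tunicamycin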
UPR XBP1 act: activators of adaptive arm of unfolded protein response (XBP1) | AID 463104 | CHO-XBP1 luciferase reporter, IRE1-XBP1 UPR activation, luminescence; percent of tunicamycin response, DMSO as zero | 330,000 compounds, 0.33% hits | activation, % at 20 µM;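 active = versus positive control, 20 µM dose yields 30% or more activation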;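 also: 100% = tunicamycin at 10 µg/mL and 0% = DMSO only wells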
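incubation = overnight seeding at 37 °C, 6 h compound treatment at 37 °C | assay system = CHO-XBP1 cells stably carrying IRE1-XBP1-driven luciferase reporter | input = 1000 cells per well | detection = luciferase luminescence | dosing = single point, 20 µM final compound, 1% DMSO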
UPR CHOP act: apoptotic UPR (CHOP) activation. CHO-CHOP luciferase reporter, luminescence; percent of tunicamycin response over DMSO baseline. activation, % at 10 µM. 330,000 compounds, 0.34% hits;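 active = at 10 µM dose, activation of 40% or more, normalized to positive control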;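 also: 100% = tunicamycin at 10 µg/mL and 0% = DMSO alone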
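Test system: CHO CHOP reporter cells. Input: 500 CHO-CHOP cells per well. Medium: F12 with 10% FBS. Technique: luciferase luminescence. Measure: percent activation relative to tunicamycin control. Dosing: 10 µM compound, 0.5% DMSO. Timing: 16-18 h cell attachment, then 6 h compound exposure, 37 °C.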
* hit, by the source's call; . = no result shown; ! = a repeat was not active. Hits are enriched below; roughly 4.5% of the tested compounds scored in any of these assays.

SMILES	NS3 helicase inh	M18AAP inhibitor	p97 ATPase inh	CHOP inhibitor	UPR XBP1 act	UPR CHOP act
Cc1ccc(SCC(=O)NNC(=O)c2cncc(Br)c2)cc1	.	.	.	.	0.1	2.3
Oc1ccc(/C=N/NC(=S)Nc2cccnc2)cc1	-2.2	30.8*	-1.9	-8.5	-1.8	0.8
NS(=O)(=O)c1ccc(N=Nc2c(O)ccc3ccccc23)cc1	7.1	-2.7	-3.1	73.6*	-3.3	-3.7
N#CC(C(=O)NCc1ccccc1)c1nc2ccccc2nc1N1CCCC1 (configuration not stated)	13.0	12.0	5.7	58.0	4.3	-1.9
O=c1[nH]c(SCc2ccccc2Cl)nc2[nH]ncc12	-2.5	48.1*	0.9	-3.5	2.7	1.2
CC(=O)c1cccc(OCc2cc(C(=O)NCCC3=CCCCC3)no2)c1	-7.7	-3.4	.	.	-7.4	3.8
CC(=O)Nc1ccc(NC(=O)c2ccc(NS(=O)(=O)c3cc(C(C)(C)C)cc(C)c3C)cc2)cc1	-15.8	-0.3	-3.6	76.4*	-2.0	1.0
Cc1oc(-c2ccc3c(c2)OCCO3)cc1C(=O)O	0.9	-13.6	-5.5	72.1*	-5.7	-7.3
COc1cnc(-c2ccccn2)nc1Oc1ccccc1Cl	1.7	-4.3	0.8	-14.4	0.0	0.1
COc1ccc(N=C/C=C2/C=C(c3ccccc3)OC(C)(C)O2)cc1	-19.6	5.1	5.7	94.1*	-2.3	0.8
COc1ccc(NC(=O)CN(C)C(=O)Cc2n[nH]c(=O)c3ccccc23)cc1	.	.	.	.	-3.5	1.7
Cc1oc(-c2ccccc2F)nc1CS(=O)CC(=O)NCc1ccc(F)cc1 (configuration not stated)	-8.5	-4.7	.	.	-0.8	2.8
O=[N+]([O-])c1ccccc1/C=C/C=N/n1c(-c2ccc(Cl)cc2)n[nH]c1=S	9.9	8.8	-2.9	81.7*	-0.4	-1.8
CCCc1nn(-c2cc(Cl)ccc2OC)c2c1C(=O)CCC2	5.0	5.2	-14.7	30.4	-4.8	0.9
COc1ccc(Cl)cc1NC(=O)C1Cc2ccccc2CN1S(C)(=O)=O (configuration not stated)	20.4	28.3*	.	.	5.8	0.9
COc1cc(SC)ccc1C(=O)Nc1ccc(Cl)cn1	4.2	-1.7	1.4	86.2*	-10.0	-7.0
O=C(NCCCCc1ccccc1)C12CN(Cc3ccccc3)CC1C(c1cccc([N+](=O)[O-])c1)=NO2 (configuration not stated)	-13.1	-12.1	0.2	24.3	-2.8	-0.1
Oc1c(C(c2cccs2)N2CCN(c3ccccc3)CC2)ccc2cccnc12 (configuration not stated)	8.1	1.3	8.2	99.3*	3.6	87.1*
CC(C)(C)C(=O)N(CCN(C(=O)C(C)(C)C)c1ccccc1)c1ccccc1	7.5	-2.3	-2.1	78.4*	-0.2	1.6
Clc1ccc2[nH]c3c(c2c1)CCc1cn[nH]c1-3	-20.5	3.7	1.5	86.8*	2.5	3.5
COc1ccc(C(=O)c2ccccc2)c2c(O)ccc(C(=O)c3ccccc3)c12	6.1	7.8	-1.2	85.9*	-3.2	-2.2
COc1ccc(NC(=O)Cn2nnc(C(=O)NCc3ccccc3)c2N)c(OC)c1	7.2	3.1	3.5	17.9	0.2	-0.7
CCCc1cc(=O)oc2cc(C)cc(OCC(=O)Nc3ccc(S(N)(=O)=O)cc3)c12	-6.3	2.2	.	.	-3.0	0.1
Cc1ccc(Cl)cc1N1CCN(C(=O)c2cc3c(=O)n(C)c4ccccc4c3n2C)CC1	-3.1	2.1	-1.0	88.4*	8.0	5.9
COc1cc(C2C(C#N)=C(N)Oc3cc(N(C)C)ccc32)cc2c1OCO2 (configuration not stated)	9.9	29.9*	5.5	.	25.0	1.5
SMILES	NS3 helicase inh	M18AAP inhibitor	p97 ATPase inh	CHOP inhibitor	UPR XBP1 act	UPR CHOP act
CCN(CC)CCC(c1ccc(N(C)C)cc1)c1c(OC)cc(OC)c2c(-c3ccccc3)cc(=O)oc12 (configuration not stated)	.	.	.	24.3	4.2	0.2
COc1cc(C(=O)N/N=C/c2coc3ccccc3c2=O)cc(OC)c1OC	-0.5	29.7*	.	.	-1.0	-3.1
COc1ccc(CCNC(=O)c2ccc3c(c2)NC(=O)C(CSCc2cc(C)ccc2C)N3)cc1OC (configuration not stated)	16.9	-10.6	.	.	0.3	-0.3
CCOC(=O)C1(C(C)(C)CC)CC(CSc2nc3ccccc3[nH]2)OC1=O (configuration not stated)	-18.0	-1.1	-5.4	75.4*	-2.8	-2.2
COc1cccc(Oc2cn[nH]c2-c2ccc(OC)cc2O)c1	-23.7	13.0	-0.9	83.7*	2.2	0.1
CCOC(=O)NC1(Nc2ccc(Cl)cn2)Oc2ccccc2O1	20.5	56.7*	5.1	.	.	.
O=C1CC(Nc2ccccc2)C(=O)N1c1ccc(N2CCOCC2)cc1 (configuration not stated)	3.2	2.4	3.5	-0.7	-1.0	1.4
CCN(CC)c1ccc(NC(=O)C2CCCN(S(=O)(=O)c3cccnc3)C2)c(C)c1 (configuration not stated)	14.6	28.4*	-9.7	5.1	1.0	0.5
O=C(Nc1ccccc1F)C1CCN(S(=O)(=O)c2cccnc2)CC1	-1.3	-4.4	.	.	-4.9	1.1
CCOC(=O)c1ccc(NC(=O)c2cccc(S(=O)(=O)N3c4ccccc4CC3C)c2)s1 (configuration not stated)	-26.0	-3.5	-1.6	71.5*	9.8	13.1
CCc1ccc(NC(=O)c2ccc(F)c(S(=O)(=O)N(CC)c3ccccc3)c2)cc1	4.8	1.4	3.2	77.3*	-1.5	4.4
O=S1(=O)CCOCCCN1Cc1ccc(Cl)cc1	12.7	-0.6	.	.	1.0	0.1
COc1ccc(-c2nnn(CC(=O)N(Cc3ccccc3Cl)C(C(=O)NCC3CCCO3)c3ccco3)n2)cc1 (configuration not stated)	-6.2	-1.0	3.1	-16.5	-3.4	0.2
Cc1nc2nc(-c3cccs3)[nH]c2cc1Br	.	.	.	.	3.2	6.3
CCOC(=O)c1c(NC(=O)CN2CCN(C(=O)c3ccco3)CC2)sc2c1CCCC2	3.4	1.0	0.3	86.2*	-1.0	1.4
NC(=O)CC(NC(=O)Cc1ccc(Cl)cc1)c1ccc(NCC2CC2)c([N+](=O)[O-])c1 (configuration not stated)	.	.	.	2.2	0.4	-1.1
COC(=O)C1=C(N)Oc2cc(C)n(CC3CCCO3)c(=O)c2C1c1ccc(Cl)c(Cl)c1 (configuration not stated)	-2.3	6.6	3.3	85.2*	-0.3	0.3
CCc1ccc(NC(=O)COC(=O)c2nc3nc(C)cc(C)n3n2)cc1	.	.	.	.	0.8	1.7
COC(=O)C1=C(C)N=C2SC(C)C(=O)N2C1c1ccc(C(=O)OC)cc1 (configuration not stated)	0.5	0.2	2.2	34.5	-2.4	-1.3
Cn1c(C(=O)N2CCCC2)cc2c(=O)n(C)c3ccccc3c21	4.2	3.3	-6.2	28.4	.	.
CCCCn1c(NC(=O)CC)c(C#N)c2nc3ccccc3nc21	10.2	-2.4	5.0	93.8*	1.4	-0.5
CCC(C)c1nc2ccsc2c(N2CCOC2=O)c1-c1ccccc1 (configuration not stated)	.	.	.	.	-0.5	-0.9

Source: PubChem BioAssay
